Test results taken from ChEMBL document CHEMBL1268877, “Novel rhodanine derivatives induce growth inhibition followed by apoptosis” (Bioorg Med Chem Lett, 2010).
Activity calls are given as the source filed them. No cut-off for these calls is given here.

Columns and labels:
[1] = system: CCRF-CEM; test: Cytotoxicity against human CEM cells after 48 hrs by trypan blue assay; format: functional, cell-based
Method in brief: (§1)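 Trypan blue exclusion on CEM T-cell leukemia cells given 10, 50, 100 or 250 µM compound (DMSO as vehicle control); live cells counted every 24 h after addition until control culture reached stationary phase; independent experiments; IC50 estimated at 48 and 72 h.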

[2] = system: CCRF-CEM; test: Cytotoxicity against human CEM cells at 10 to 250 uM by trypan blue assay; format: functional, cell-based; conditions: TDE = time-dependent effect; method in brief: as §1
[3] = system: CCRF-CEM; test: Induction of cell cycle arrest in human CEM cells assessed as decrease in accumulation at G2/M phase at 10 to 250 uM after 48 hrs by propidium iodide staining-based FACS analysis; format: functional
Method in brief: (§2)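 CEM cells treated 48 h with 10, 20, 50, 100 or 250 µM compound or DMSO vehicle, then fixed, stained with propidium iodide and analysed by flow cytometry (10,000 cells per sample); percent cells in subG1, G1, S and G2/M quantified; SD from three independent experiments.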

[4] = system: CCRF-CEM; test: Induction of cell cycle arrest in human CEM cells assessed as accumulation at subG1 phase at 10 to 250 uM after 48 hrs by propidium iodide staining-based FACS analysis; format: functional; method in brief: as §2
[5] = system: CCRF-CEM; test: Induction of cell cycle arrest in human CEM cells assessed as accumulation at S phase at 10 to 50 uM after 48 hrs by propidium iodide staining-based FACS analysis; format: functional; method in brief: as §2
[6] = system: CCRF-CEM; test: Cytotoxicity against human CEM cells after 24 to 72 hrs by LDH release assay; format: functional, cell-based
Method in brief: (§3)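 LDH release measured at 490 nm from CEM cells exposed to 10, 50, 100 and 250 µM compound for 24, 48 and 72 h; expressed as percent LDH release; SD from three independent experiments.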

[7] = system: CCRF-CEM; test: Antiproliferative activity against human CEM cells assessed as inhibition of [3H]thymidine incorporation at 10 to 250 uM after 24 to 48 hrs by scintillation counting; format: functional, cell-based
Method in brief: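 [3H]-thymidine added to CEM T-cell leukemia cells treated with 10, 50, 100 or 250 µM compound; radioactive counts per minute (cpm) calculated and plotted; data from independent experiments.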

[8] = system: CCRF-CEM; test: Induction of cell cycle arrest in human CEM cells assessed as decrease in accumulation at G1 phase at 10 to 250 uM after 48 hrs by propidium iodide staining-based FACS analysis; format: functional; method in brief: as §2
[9] = system: CCRF-CEM; test: Cytotoxicity against human CEM cells assessed as mild induction of ROS production at 20 uM after 4 hrs by H2DCFDA staining-based flow cytometry; format: functional, cell-based
Method in brief: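 CEM cells treated with 20 µM compound for 1, 2 and 4 h; ROS production quantified by flow cytometry, with unstained and dye-stained cells as references and H2O2 as positive control.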

[10] = system: CCRF-CEM; test: Cytotoxicity against human CEM cells after 72 hrs by trypan blue assay; format: functional, cell-based; method in brief: as §1
[11] = Cytotoxicity against human 8E5 cells at 250 uM after 24 to 48 hrs by MTT assay; format: cell-based
[12] = system: CCRF-CEM; test: Cytotoxicity against human CEM cells at 10 to 250 uM by LDH release assay; format: functional, cell-based; conditions: TDE = time-dependent effect; method in brief: as §3
[13] = system: CCRF-CEM; test: Cytotoxicity against human CEM cells at 250 uM after 6 days by trypan blue assay; format: functional, cell-based; method in brief: as §1
[14] = system: CCRF-CEM; test: Induction of apoptosis in human CEM cells assessed as chromosomal DNA fragmentation at 20 uM after 72 hrs by agarose gel electrophoresis; format: functional, cell-based
Method in brief: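 Chromosomal DNA extracted from CEM cells treated with 20 µM compound and harvested at 12, 24, 36, 48 and 72 h (DMSO control), then resolved on 1% agarose gel beside a 2-log DNA ladder.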

[15] = system: CCRF-CEM; test: Cytotoxicity against human CEM cells at 10 uM after 24 to 48 hrs by MTT assay; format: functional, cell-based
Method in brief: (§4)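 CEM T-cell leukemia cells cultured with 10, 50, 100 and 250 µM compound (DMSO vehicle control), harvested after 24 and 48 h for MTT assay; percent viable cells calculated taking DMSO-treated cells as 100%; SD from three independent experiments.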

[16] = system: CCRF-CEM; test: Cytotoxicity against human CEM cells after 6 days by trypan blue assay; format: functional, cell-based; method in brief: as §1
[17] = system: CCRF-CEM; test: Cytotoxicity against human CEM cells at 10 to 250 uM after 24 to 48 hrs by MTT assay; format: functional, cell-based; method in brief: as §4
[18] = Cytotoxicity against human 8E5 cells at 10 to 250 uM after 24 to 48 hrs by MTT assay; format: cell-based

Row | Structure (SMILES) | IC50 [1] | Activity [2] | Activity [3] | Activity [4] | Activity [5] | Activity [6] | inhibition [7] | Activity [8] | Activity [9] | IC50 [10] | Activity [11] | Activity [12] | Activity [13] | Activity [14] | Activity [15] | Activity [16] | Activity [17] | Activity [18]
1 | CCN1C(=O)/C(=C\c2ccccc2)SC1=S | 8 µM | tde | Active | Active | Active | Dose-dependent effect | Active | Active | Active | 6 µM | Toxic | tde | Active | Active | Active | Dose-dependent effect | – | –
2 | CCN1C(=O)C(=C(C)C)OC1=S | 80 µM | tde | – | – | – | – | – | – | – | 50 µM | – | – | Active | – | – | Dose-dependent effect | Active | Non-toxic
3 | CC(C)=C1C(=O)N(C)C(=S)N1C | 70 µM | tde | – | – | – | – | – | – | – | 40 µM | – | – | Active | – | – | Dose-dependent effect | Active | Non-toxic
